From ChEMBL document CHEMBL1122821, “Synthesis and some pharmacological properties of 18 potent O-alkyltyrosine-substituted antagonists of the vasopressor responses to arginine-vasopressin” (J Med Chem, 1985)
Starred links: 1 amine or outer side, 2 acyl side, 3 side chain; linkers in the order of their positions; H or OH if unused. Positions of bridges follow the written chain, without caps; N, C: chain ends. Non-standard residues stand in square brackets, D forms with d. Residues, ends and D or L forms follow the SMILES beside them. X2 = O=C(CC1(S[*:2])CCCCC1)[*:1]

Experiments:
[1] = species on record: Rattus norvegicus; experiment: Antidiuretic activity was evaluated for the compound in rats under ethanol anesthesia; antagonist; type: functional, Urine
Outline: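 Rats under ethanol anesthesia, with USP posterior pituitary reference standard as agonist. Each peptide was given at a high and a low dose, bracketing the dose that cuts the response to 2x units of agonist to the 1x-unit response. Effective dose (nmol/kg) was interpolated on a log scale. In vivo pA2 = −log(effective dose / 67 mL/kg). Means ± SE of at least four estimates.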

[2] = species on record: Rattus norvegicus; experiment: In vitro anti-oxytocic potency was evaluated in the absence of Mg2+; type: functional; conditions: read-out: pA2 (converted)
Outline: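 Isolated rat uterus in medium containing no Mg2+. USP posterior pituitary reference standard used as agonist. In vitro pA2 values were derived as in Bankowski et al.; means ± SE.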

[3] = species on record: Rattus norvegicus; experiment: In vitro anti-oxytocic potency was evaluated in the presence of 0.5 mM of Mg2+; type: functional; conditions: read-out: pA2 (converted)
Outline: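 Isolated rat uterus in medium containing 0.5 mM Mg2+. USP posterior pituitary reference standard used as agonist. In vitro pA2 values were derived as in Bankowski et al.; means ± SE.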

[4] = test system: Rattus norvegicus; experiment: In vivo anti-vasopressor activity measured as the negative logarithm of the effective dose / the estimated volume of distribution (67 mL/kg); type: ADME, organism-based; conditions: read-out: pA2 (converted)
Outline: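 Rats treated with phenoxybenzamine under urethane anesthesia. Pressor responses to the USP posterior pituitary standard were given intravenously. Effective dose (nmol/kg) was interpolated on a log scale; means ± SE of at least four estimates. pA2 = −log(effective dose / 67 mL/kg).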

[5] = test system: Rattus norvegicus; experiment: In vivo antidiuretic activity in rats under ethanol anesthesia.; type: functional, Urine
Outline: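 Rats under ethanol anesthesia, with the USP posterior pituitary reference standard as reference. Agonistic activity is expressed in units per milligram.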

| Compound | Activity [1] | Kb [2] | Kb [3] | Kb [4] | Activity [5] |
| --- | --- | --- | --- | --- | --- |
| CCOc1ccc(C[C@@H]2NC(=O)CC3(CCCCC3)SSC[C@@H](C(=O)N3CCC[C@H]3C(=O)N[C@@H](CCCN=C(N)N)C(=O)NCC(N)=O)NC(=O)[C@H](CC(N)=O)NC(=O)[C@H](C(C)C)NC(=O)[C@H](Cc3ccccc3)NC2=O)cc1 (Y(Et)FVNCPRG-NH2; linker N-5 via X2) | 7.1 mg | 9.55 nM | 87.1 nM |  |  |
| CCOc1ccc(C[C@@H]2NC(=O)CC3(CCCCC3)SSC[C@@H](C(=O)N3CCC[C@H]3C(=O)N[C@H](CCCN=C(N)N)C(=O)NCC(N)=O)NC(=O)[C@H](CC(N)=O)NC(=O)[C@H](C(C)C)NC(=O)[C@H](Cc3ccccc3)NC2=O)cc1 (Y(Et)FVNCP[dR]G-NH2; linker N-5 via X2) | 7.57 mg |  |  | 6.92 nM |  |
| COc1ccc(C[C@@H]2NC(=O)CC3(CCCCC3)SSC[C@@H](C(=O)N3CCC[C@H]3C(=O)N[C@H](CCCN=C(N)N)C(=O)NCC(N)=O)NC(=O)[C@H](CC(N)=O)NC(=O)[C@H](CCC(N)=O)NC(=O)[C@H](Cc3ccccc3)NC2=O)cc1 |  | 7.41 nM | 57.5 nM | 2.4 nM | 0.31 units/mg |
